# Assay results collected from several papers.
# FLT3 D835Y: Receptor-type tyrosine-protein kinase FLT3 (FLT3, Homo sapiens, UniProt P36888, D835Y)
# FLT3 N841I: Receptor-type tyrosine-protein kinase FLT3 (FLT3, Homo sapiens, UniProt P36888, N841I)
# FLT3 D835V: Receptor-type tyrosine-protein kinase FLT3 (FLT3, Homo sapiens, UniProt P36888, D835V)
Structure (SMILES),target,assay,conditions,measurement,result
C=CC(=O)N1CCC([C@@H]2CCNc3c(C(N)=O)c(-c4ccc(Oc5ccccc5)cc4)nn32)CC1,"Receptor-type tyrosine-protein kinase FLT3 (FLT3, Homo sapiens, UniProt P36888, ITD)","enzyme activity, inhibitor",1 µM,inhibition,5%
C[C@H]1CC[C@H](n2c3cnccc3c3cnc(Nc4ccc5c(n4)CCN(C(=O)CO)C5)nc32)CC1,FLT3 D835Y,cell-free assay,1 µM,remaining signal,1%
CCCCC(=O)Nc1ccc(-c2ccc3ncn(CCC)c(=O)c3c2)cn1,"Receptor-type tyrosine-protein kinase FLT3 (FLT3, Homo sapiens, UniProt P36888, K663Q)","binding, competition with immobilised ligand",0.5 µM,remaining binding,96%
COc1ccc2oc(-c3ccc4nc(N)oc4c3)c/c(=N\c3ccccc3NC(=O)CCN)c2c1,FLT3 D835Y,cell-free assay,1 µM,remaining signal,92%
Cc1ccc(NC(=O)c2ccnc(C(F)(F)F)c2)cc1-c1cc(OCCO)nc(N2CCOCC2)c1,"Receptor-type tyrosine-protein kinase FLT3 (FLT3, Homo sapiens, UniProt P36888, R834Q)",binding,1 µM,remaining binding,100%
Cc1n[nH]c2ccc3nc(-c4ccc(C(=O)NCCN(C)C)cc4F)c4c(c3c12)CCCC4,FLT3 D835Y,"enzyme activity, inhibitor, radiometric",0.5 µM,remaining activity,2%
O=C1C=C(Nc2ccc(OCc3cn(Cc4ccccc4)nn3)cc2)C(=O)c2ccccc21,"Receptor-type tyrosine-protein kinase FLT3 (FLT3, Homo sapiens, UniProt P36888)","enzyme activity, inhibitor, radiometric",10 µM,inhibition,46%
C[C@]1(O)CCCN(c2nc(Nc3ccc(S(=O)(=O)N[C@H]4CC[C@H](CN5CCN(c6ccc(C7CCC(=O)NC7=O)cc6F)CC5)CC4)cc3Cl)ncc2C(F)(F)F)C1 (some centres unmarked),FLT3 N841I,"binding, competition with immobilised ligand",1 µM,remaining binding,68%
CN1CCN(C(=O)c2ccc(NC(=O)Nc3ccc(N(C)c4ccnc(Nc5ccc(CS(C)(=O)=O)cc5)n4)cc3)cc2)CC1,FLT3 D835Y,binding,1 µM,remaining binding,5.3%
C#Cc1cc(-c2cc(Nc3nc(N[C@@H](C)c4ccc(F)cn4)ncc3Cl)n[nH]2)ccc1C=O,FLT3 D835Y,"enzyme activity, inhibitor",0.2 µM,inhibition,98.5%
COc1ccc2[nH]c3c4[nH]c5ccc(OC)cc5c4c4c(c3c2c1)C(=O)NC4=O,FLT3 D835V,binding,1 µM,remaining binding,4%
CC#CC(=O)N1CCC[C@H]1c1nc(-c2ccc(C(=O)Nc3ccccn3)cc2)c2c(N)nccn12,FLT3 D835V,"enzyme activity, inhibitor",1 µM,inhibition,1%
C1=C/COCc2cc(ccc2OCCN2CCCC2)Nc2nccc(n2)-c2cccc(c2)COC/1,FLT3 N841I,binding,0.1 µM,remaining binding,4.3%
CNS(=O)(=O)c1ccc(Nc2ncc(C(F)(F)F)c(N3CCC[C@](C)(O)C3)n2)c(C)c1,FLT3 N841I,"binding, competition with immobilised ligand",1 µM,remaining binding,70%
